Measured values reported in ChEMBL document CHEMBL5715951, “Synergistic Reactivation of Latent HIV Expression by Ingenol-3-Angelate, PEP005, Targeted NF-kB Signaling in Combination with JQ1 Induced p-TEFb Activation” (PLoS Pathog, 2015).
Active and inactive are the calls of the source. No cut-off for these calls is given here.

Columns and labels:
J-Lat A1 [1] = experiment: Cytotoxicity against human J-Lat A1 cells harboring a single copy of latent HIV LTR assessed as cell viability at 2 to 40 nM by Live/Dead dye staining assay; assay type: functional, cell-based; details: dose 2-40 nM
Procedure, shortened: (§1)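 J-Lat A1 cells exposed to PEP005 over 2–40 nM for 24 h; HIV reactivation as GFP expression by flow cytometry, fold versus untreated; viability by Live/Dead dye staining, flow cytometry.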

[2] = Anti retroviral activity against human J-Lat A1 cells harboring a single copy of latent HIV LTR assessed as fold increase in HIV reactivation at 20 nM by flow cytometry analysis; assay type: functional; procedure, shortened: as §1
J-Lat A1 [3] = experiment: Anti retroviral activity against human J-Lat A1 cells harboring a single copy of latent HIV LTR assessed as HIV reactivation by flow cytometry analysis; assay type: functional, cell-based; details: dose 2-40 nM; procedure, shortened: as §1
J-Lat A1 [4] = experiment: Anti retroviral activity against human J-Lat A1 cells harboring a single copy of latent HIV LTR assessed as HIV reactivation at 10 nM incubated for 24 hrs by flow cytometry analysis; assay type: functional, cell-based
Procedure, shortened: (§2)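 J-Lat A1 cells (single latent LTR-GFP copy) treated 24 h at fixed levels (10 nM PEP005, 500 nM SAHA, 2 μM JQ1/GSK343/Prostratin, 10 ng/ml TNF, 5 ng/ml PMA); percentage GFP-positive cells by flow cytometry.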

U1 [5] = experiment: Anti retroviral activity against human U1 cells harbouring HIV genomes with Tat gene mutation assessed as fold increase in HIV reactivation at 6 nM by flow cytometry analysis; assay type: functional
J-Lat A1 [6] = experiment: Induction of PKC/NF-Kappa B pathway in human J-Lat A1 cells assessed as upregulation of PKC mu/D at 12 nM upto 6 hrs by Western blotting analysis; assay type: cell-based
Procedure, shortened: (§3)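 One million J-Lat A1 cells incubated with 12 nM PEP005 up to 6 h; RIPA extracts with protease/phosphatase inhibitors; immunoblots for PKC isoforms, phospho-PKCδ/θ, NF-κB/p65 and phospho-IκBα (Ser32), β (Thr19/Ser23), ε (Ser18/22); band intensities by densitometry, three independent experiments.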

J-Lat A1 [7] = experiment: Induction of PKC/NF-Kappa B pathway in human J-Lat A1 cells assessed as upregulation of PKC alpha at 12 nM upto 6 hrs by Western blotting analysis; assay type: cell-based; procedure, shortened: as §3
J-Lat A1 [8] = experiment: Induction of PKC/NF-Kappa B pathway in human J-Lat A1 cells assessed as upregulation of PKC theta at 12 nM upto 6 hrs by Western blotting analysis; assay type: cell-based; procedure, shortened: as §3
J-Lat A1 [9] = experiment: Induction of PKC/NF-Kappa B pathway in human J-Lat A1 cells assessed as upregulation of PKC delta at 12 nM at 1 hr by Western blotting analysis; assay type: cell-based; procedure, shortened: as §3
[10] = Induction of PKCtheta/PKCdelta phosphorylation at Ser676/Ser643 in human J-Lat A1 cells assessed as fold change measured after 30 mins; details: condition hiv infection, 0.5 h
[11] = target: T1, Inhibitor of nuclear factor kappa-B kinase subunit beta (Homo sapiens) (UniProt O14920); experiment: Induction of IkappaB beta phosphorylation in human […] at 12 nM upto 6 hrs by Western blotting analysis; assay type: cell-based; details: J-Lat A1; procedure, shortened: as §3
T1 sequence (whole entry): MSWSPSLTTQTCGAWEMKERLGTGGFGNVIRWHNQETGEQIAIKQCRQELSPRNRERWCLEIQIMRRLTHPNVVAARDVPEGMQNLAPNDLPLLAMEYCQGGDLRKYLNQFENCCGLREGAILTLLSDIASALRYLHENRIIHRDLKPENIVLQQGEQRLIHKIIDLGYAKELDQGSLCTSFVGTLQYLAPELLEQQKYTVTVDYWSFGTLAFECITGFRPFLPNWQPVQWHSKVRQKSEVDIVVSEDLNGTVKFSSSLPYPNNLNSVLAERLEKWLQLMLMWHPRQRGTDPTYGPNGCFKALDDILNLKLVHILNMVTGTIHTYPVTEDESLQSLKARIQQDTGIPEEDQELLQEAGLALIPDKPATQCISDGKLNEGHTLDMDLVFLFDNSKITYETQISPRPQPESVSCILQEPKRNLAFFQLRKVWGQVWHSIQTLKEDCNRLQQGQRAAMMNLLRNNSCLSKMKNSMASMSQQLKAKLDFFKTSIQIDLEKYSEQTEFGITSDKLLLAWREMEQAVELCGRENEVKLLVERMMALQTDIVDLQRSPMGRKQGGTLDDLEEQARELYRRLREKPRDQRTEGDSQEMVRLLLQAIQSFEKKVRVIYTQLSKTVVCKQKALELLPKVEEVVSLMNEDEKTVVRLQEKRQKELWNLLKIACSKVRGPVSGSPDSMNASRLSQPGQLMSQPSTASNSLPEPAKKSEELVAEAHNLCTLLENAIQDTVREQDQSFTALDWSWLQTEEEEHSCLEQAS

J-Lat A1 [12] = experiment: Effect on NF kappaB/p65 expression in human […] at 12 nM upto 6 hrs by Western blotting analysis; assay type: functional, cell-based; procedure, shortened: as §3
[13] = Inhibition of PKCtheta/PKCdelta in HIV infected human J-Lat A cells assessed as reduction of HIV latent reactivation treated at 6 nM in presence of PKC inhibitor relative to control; design: species or system J-Lat A1; scale not given: the % may be the effect or the level left; details: condition hiv infection
Procedure, shortened: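 J-Lat A1 cells got 6 nM PEP005 together with 1, 2 or 5 μM PKCθ/δ inhibitor. HIV reactivation was read as GFP expression by RT-qPCR against PEP005-only cells. Data from at least 3 independent experiments in triplicate.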

[14] = Binding affinity of NFkappa B to HIV LTR in human J-Lat A1 cells assessed as fold increase at 12 nM by ChIP-qPCR analysis; details: condition hiv infection
Procedure, shortened: (§4)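 ChIP-qPCR on J-Lat A1 cells, 1x10^6 per sample, given 12 nM PEP005 with or without a PKCδ/θ inhibitor. Cells fixed in 1% formaldehyde and lysed in SDS/EDTA/Tris pH 8.1 buffer with protease inhibitors. Chromatin sonicated to 200–1500 bp. Immune complexes taken on protein A/G-agarose for 45 min, then reverse cross-linked overnight. NF-κB/p65 binding at HIV LTR read by SYBR qPCR. Data from at least 3 independent experiments in triplicate.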

[15] = Binding affinity of NFkappa B to HIV LTR in human J-Lat A1 cells assessed as reduction in compound induced fold increase at 12 nM in presence of PKC inhibitor by ChIP-qPCR analysis relative to control; design: scale not given: the % may be the effect or the level left; details: condition hiv infection; procedure, shortened: as §4
[16] = Cytotoxicity against human CD4+ T cells assessed as change in CD38 expression at 12 nM for 24 hrs by RT-qPCR analysis; assay type: toxicity, cell-based; details: cd4+ t cell, 0.012 µM
Procedure, shortened: (§5)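 CD4+ T cells purified from uninfected donors, treated 24 h with 12 nM; total RNA extracted and CD38, CD69, CD25 and HLA-DR transcripts measured by RT-qPCR.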

[17] = Cytotoxicity against human CD4+ T cells assessed as change in CD25 expression at 12 nM for 24 hrs by RT-qPCR analysis; assay type: toxicity, cell-based; details: cd4+ t cell, 0.012 µM; procedure, shortened: as §5
[18] = Cytotoxicity against human CD4+ T cells assessed as change in CD69 expression at 12 nM for 24 hrs by RT-qPCR analysis; assay type: toxicity, cell-based; details: cd4+ t cell, 0.012 µM; procedure, shortened: as §5
CD4+ T cell [19] = experiment: Induction of pro-inflammatory cytokine TNF-alpha expression in human CD4+ T cells at 6 to 12 nM for 24 to 72 hrs by RT-qPCR analysis; assay type: functional, cell-based; details: dose 6-12 nM, time 24-72 hrs
Procedure, shortened: (§6)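 CD4+ T cells from healthy HIV-negative donors treated with 6 or 12 nM PEP005 for 24 or 72 h; TNF-α, IFN-γ, IL-2 and IL-6 mRNA quantified by RT-qPCR normalized to GAPDH.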

CD4+ T cell [20] = experiment: Induction of pro-inflammatory cytokine IFN-gamma expression in human CD4+ T cells at 6 to 12 nM for 24 to 72 hrs by RT-qPCR analysis; assay type: functional, cell-based; details: dose 6-12 nM, time 24-72 hrs; procedure, shortened: as §6
CD4+ T cell [21] = experiment: Induction of pro-inflammatory cytokine IL-2 expression in human CD4+ T cells at 6 to 12 nM for 24 to 72 hrs by RT-qPCR analysis; assay type: functional, cell-based; details: dose 6-12 nM, time 24-72 hrs; procedure, shortened: as §6
CD4+ T cell [22] = experiment: Induction of pro-inflammatory cytokine IL-6 expression in human CD4+ T cells at 6 to 12 nM for 24 to 72 hrs by RT-qPCR analysis; assay type: functional, cell-based; details: dose 6-12 nM, time 24-72 hrs; procedure, shortened: as §6
J-Lat A1 [23] = experiment: Induction of cell cycle arrest in human J-Lat A1 cells assessed as accumulation of cells at S phase at 12 nM for 24 hrs BrdU ELISA analysis; assay type: functional, cell-based
Procedure, shortened: (§7)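 U1, J-Lat A1 or healthy-donor CD4+ T cells treated 24 h with 12 nM PEP005; S-phase progression by BrdU incorporation ELISA; doxorubicin […] positive control.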

U1 [24] = experiment: Induction of cell cycle arrest in human U1 cells assessed as accumulation of cells at S phase at 12 nM for 24 hrs BrdU ELISA analysis; assay type: functional, cell-based; procedure, shortened: as §7
CD4+ T cell [25] = experiment: Induction of cell cycle arrest in human CD4+ T cells assessed as accumulation of cells at S phase at 12 nM for 24 hrs BrdU ELISA analysis; assay type: functional, cell-based; procedure, shortened: as §7
[26] = Inhibition of PKCtheta/PKCdelta in HIV infected human J-Lat A cells assessed as reduction of PEP005 induced disruption of HIV latency treated at 2.5 nM relative to control; design: species or system J-Lat A1; scale not given: the % may be the effect or the level left; details: condition hiv infection
J-Lat A1 [27] = experiment: Anti retroviral activity against human J-Lat A1 cells harboring a single copy of latent HIV LTR assessed as HIV reactivation at 2 uM incubated for 24 hrs by flow cytometry analysis; assay type: functional, cell-based; procedure, shortened: as §2
J-Lat A1 [28] = experiment: Anti retroviral activity against human J-Lat A1 cells harboring a single copy of latent HIV LTR assessed as HIV reactivation at 5 ng/ml incubated for 24 hrs by flow cytometry analysis; assay type: functional, cell-based; procedure, shortened: as §2
J-Lat A1 [29] = experiment: Anti retroviral activity against PEP005 treated human J-Lat A1 cells harboring a single copy of latent HIV LTR assessed as HIV reactivation at 2 uM followed by 6 nM of PEP005 incubated for 24 hrs by flow cytometry analysis; assay type: functional, cell-based
Procedure, shortened: (§8)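 J-Lat A1 cells (RPMI1640, 10% FBS, 37°C, 5% CO2) exposed to 2 μM agent alone or combined with 6 nM PEP005 for 24 h; percentage of GFP-expressing cells by flow cytometry; Bliss independence model for synergy; ≥3 independent experiments in triplicate.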

J-Lat A1 [30] = experiment: Anti retroviral activity against PEP005 treated human J-Lat A1 cells harboring a single copy of latent HIV LTR assessed as HIV reactivation at 2 uM incubated for 24 hrs by flow cytometry analysis; assay type: functional, cell-based; procedure, shortened: as §8
U1 [31] = experiment: Anti retroviral activity against PEP005 treated human U1 cells harbouring complete HIV genomes with Tat gene mutation assessed as fold increase in HIV reactivation at 2 uM followed by 6 nM of PEP005 incubated for 24 hrs by flow cytometry analysis; assay type: functional
J-Lat A1 [32] = experiment: Anti retroviral activity against human J-Lat A1 cells harboring a single copy of latent HIV LTR assessed as HIV reactivation at 500 nM incubated for 24 hrs by flow cytometry analysis; assay type: functional, cell-based; procedure, shortened: as §2

C/C=C(/C)C(=O)O[C@H]1C(C)=C[C@]23C(=O)[C@@H](C=C(CO)[C@@H](O)[C@]12O)[C@H]1[C@@H](C[C@H]3C)C1(C)C [INGENOL MEBUTATE]
Activity (J-Lat A1 [1]): inactive
fold change (FC) [2]: 7
Activity (J-Lat A1 [3]): Dose-Dependent Effect
Activity (J-Lat A1 [4]): Active
fold change (FC) (U1 [5]): 25
Activity (J-Lat A1 [6]): inactive
Activity (J-Lat A1 [7]): inactive
Activity (J-Lat A1 [8]): inactive
Activity (J-Lat A1 [9]): Active
fold change (FC) [10]: 2
Activity [11]: inactive
Activity (J-Lat A1 [12]): inactive
Activity [13]: >65%
fold change (FC) [14]: 6
Activity [15]: >70%
Activity [16]: Non-Toxic
Activity [17]: Non-Toxic
Activity [18]: Non-Toxic
Activity (CD4+ T cell [19]): inactive
Activity (CD4+ T cell [20]): inactive
Activity (CD4+ T cell [21]): inactive
Activity (CD4+ T cell [22]): inactive
Activity (J-Lat A1 [23]): inactive
Activity (U1 [24]): inactive
Activity (CD4+ T cell [25]): inactive

Cc1ccc(S(=O)(=O)/C=C/C#N)cc1
Activity [26]: 50%

CC(=O)O[C@@]12C[C@@H](C)[C@@]3(O)[C@@H](C=C(CO)C[C@]4(O)C(=O)C(C)=C[C@@H]34)[C@@H]1C2(C)C
Activity (J-Lat A1 [27]): Active

CCCCCCCCCCCCCC(=O)O[C@@H]1[C@@H](C)[C@@]2(O)[C@@H](C=C(CO)C[C@]3(O)C(=O)C(C)=C[C@@H]23)[C@@H]2C(C)(C)[C@]12OC(C)=O
Activity (J-Lat A1 [28]): Active

CCCc1cc(C)[nH]c(=O)c1CNC(=O)c1cc(-c2ccnc(N3CCN(C)CC3)c2)cc2c1cnn2C(C)C
Activity (J-Lat A1 [27]): inactive
Activity (J-Lat A1 [29]): Active

Cc1sc2c(c1C)C(c1ccc(Cl)cc1)=N[C@@H](CC(=O)OC(C)(C)C)c1nnc(C)n1-2
Activity (J-Lat A1 [27]): Active
Activity (J-Lat A1 [30]): Active
Activity (J-Lat A1 [29]): Active
fold change (FC) (U1 [31]): 250

O=C(CCCCCCC(=O)Nc1ccccc1)NO
Activity (J-Lat A1 [32]): Active
